Shown are actives, neighbours in structure and some others; about 3.1% of the full set was active somewhere.
OX1R antag-1 = blocks the human orexin 1 receptor. O43613. CHO/OX1R cells, Fluo-8 calcium fluorescence, orexin A. inhibition, % at 5 µM. 330,000 compounds, 0.43% hits;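 active = inhibition above its plate's threshold, mean inhibition of all tested compounds on the plate plus 3 SD, cut at about 37% in these data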;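 also: 0% = orexin A challenge wells and 100% = SB-334867-A antagonist wells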
OX1R antag-2 = antagonists of human orexin 1 receptor (OX1R); O43613; OX1R-expressing cells, FRET antagonist read-out; inhibition, % at 6.6 µM; 330,000 compounds, 1.8% hits; in the data active = inhibition mostly above about 38%, no sharp cut-off; inactive = mostly below about 40%;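 also: 0% = agonist challenge alone and 100% = reference antagonist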
CHO parental Ca = counter-screen for OX1R antagonists: effect in parental CHO cells. parental CHO-K1, ATP-induced calcium, Fluo-8 fluorescence. 330,000 compounds, 0.63% hits. AID 463079. inhibition, % at 5.6 µM;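 active = inhibition above that plate's mean sample inhibition plus 3 SD, cut at about 26% in these data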;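 also: 0% = ATP-challenged DMSO wells and 100% = DMSO wells without ATP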
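Material: Parental CHO cells | Reagent: ATP | Compound dosing: Single nominal dose of 5.6 µM per compound | Detection: Intracellular calcium via Fluo-8 no-wash fluorescent dye | Read-out: % inhibition of ATP-induced calcium mobilization | Benchmarks: Low control ATP plus DMSO, high control DMSO only | Replicates: Singlicate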
GPR7 antag = antagonists of human GPR7 (neuropeptides B/W receptor 1) | P48145 | GPR7-expressing cells, fluorescence antagonist assay | inhibition, % at 4.4 µM | 290,000 compounds, 1.1% hits | AID 1861; in the data active = inhibition above about 16%, passing the limit was not always enough;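 also: cells stimulated with the agonist NPW; 0% = agonist with vehicle and 100% = vehicle without agonist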
Target sequence (P48145 whole entry, looked up): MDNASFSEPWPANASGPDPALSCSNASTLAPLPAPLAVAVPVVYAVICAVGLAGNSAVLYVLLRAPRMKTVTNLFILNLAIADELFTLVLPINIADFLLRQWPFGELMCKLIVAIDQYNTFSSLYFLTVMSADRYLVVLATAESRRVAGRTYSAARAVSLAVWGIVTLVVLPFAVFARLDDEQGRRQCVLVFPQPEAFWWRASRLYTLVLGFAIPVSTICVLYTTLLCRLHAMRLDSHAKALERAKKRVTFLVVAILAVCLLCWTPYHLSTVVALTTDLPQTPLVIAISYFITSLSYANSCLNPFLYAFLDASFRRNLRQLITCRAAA
GalR3 antag = blocks the human galanin receptor 3 | O60755 | HEK293 GalR3-CNG cAMP membrane potential fluorescence; galR3 body fused to GalR1 C-terminus | inhibition, % at 3 µM | 360,000 compounds, 0.44% hits | AID 651719;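 active = inhibition above the screen-wide average plus 3 SD, cut at about 13% in these data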;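 also: forskolin and galanin both at EC90 stimulate the cells; cAMP rise reported by CNG channel membrane potential dye signal; 0% = forskolin plus galanin with DMSO and 100% = forskolin alone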
Target sequence (O60755 1-299 limits assumed): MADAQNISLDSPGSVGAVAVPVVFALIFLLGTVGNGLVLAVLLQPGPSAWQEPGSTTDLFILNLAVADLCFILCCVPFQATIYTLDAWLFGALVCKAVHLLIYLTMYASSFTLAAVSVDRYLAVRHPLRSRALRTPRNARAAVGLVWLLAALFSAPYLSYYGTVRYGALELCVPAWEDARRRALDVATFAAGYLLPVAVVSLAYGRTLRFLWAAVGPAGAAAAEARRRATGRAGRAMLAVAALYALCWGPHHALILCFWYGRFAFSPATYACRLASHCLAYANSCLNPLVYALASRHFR
Numbers without * were called inactive; x = not tested or not shown; ! = not confirmed by another sample.

SMILES	OX1R antag-1	OX1R antag-2	CHO parental Ca	GPR7 antag	GalR3 antag
O=C(CSc1ccc(-c2cccc([N+](=O)[O-])c2)nn1)N1CCCC1	-16	72*	-15	2	-2
CN1CCN(c2ccc3sc(-n4ccc5ccccc54)nc3c2)CC1	x	x	x	x	-8
N#C/C(=C\c1ccc(Cl)c([N+](=O)[O-])c1)c1ccccn1	-8	71*	-20	-6	-4
CCCn1c(SCC(=O)N2N=C3/C(=C/c4ccc(OC)cc4)CCCC3C2c2ccc(OC)cc2)n[nH]c1=O (centres undefined)	11	-14	13	20*	2
Oc1ccccc1-c1cc(C(F)(F)C(F)F)nc(-c2ccccc2)n1	-6	10	-11	-2	-7
CCOC(=O)C1CSCCS(=O)(=O)N1Cc1ccc(F)cc1 (centres undefined)	x	x	x	x	-4
O=C(Nc1c(-c2ccc(Cl)cc2)[nH][nH]c1=O)c1ccccc1Cl	x	x	x	x	-2
COc1cccc(CNC(=O)CCS(=O)(=O)c2cccc3nonc23)c1	-14	59*	-16	-10	-2
Cc1ccc2[nH]c3c(N4CCN(Cc5ccc6c(c5)OCO6)CC4)ncnc3c2c1	x	x	x	-7	0
Cc1ccnc(Sc2ncccc2[N+](=O)[O-])n1	-8	60*	9	0	-2
O=C1C2CCCCN2C(=O)N1CCN1CCN(c2ccc([N+](=O)[O-])cc2)CC1 (centres undefined)	-16	39	-11	-13	-3
Cc1ccc(NC(=O)COc2cccc(C)c2C)cc1S(=O)(=O)N1CCCCCC1	-12	19	3	x	0
O=C(CSc1nc2ccccc2c(=O)n1NC(=O)Cc1ccccc1)NCc1ccccc1Cl	9	53*	-17	-3	-3
OCC1COC(c2ccccc2)=N1 (centres undefined)	x	x	x	x	-2
COC(=O)c1ccccc1NC(=O)COc1ccccc1	-5	41*	-25	-16	-6
O=C(NCCN1CCN(c2ccc([N+](=O)[O-])cc2)CC1)NCc1ccccc1	-12	34*	1	-1	-9
CNC(=O)c1ccccc1C1(O)c2ccccc2CCc2ccccc21	x	x	x	x	-8
O=C(Nc1ccc(Cl)cc1)N1CCC(c2nc(-c3ccccc3Cl)no2)CC1	32	45	37*	1	-8
COc1ccc(-c2nnc(Nc3ccc(CC(N)=O)cc3)c3ccccc23)cc1	-15	21	-23	-2	-1
CCn1c(SCC(=O)c2ccc3ccccc3c2)nnc1-c1ccco1	-3	74*	-9	-7	-6
CCOc1ccccc1C(=O)Nc1cc(=O)n(C)c(=O)n1C	-11	17	-1	-5	0
COC(=O)[C@]12C[C@H](CC(=O)NCc3cccs3)C(=O)N(Cc3ccc4c(c3)OCO4)C1=C[C@H](C(C)(C)C)O[C@@H]2C	x	x	x	x	-7
COC(=O)[C@@H](Cc1ccccc1)N[C@H](/C=C/c1ccccc1)[C@@H](O)Cc1ccccc1	x	x	x	x	-6
CCc1nc2ccc(C(=O)NCc3ccc4c(c3)OCO4)cn2c1N(C)C(=O)Cc1ccccc1	x	x	x	x	-5
O=C(O)c1cccc(-c2ccc(/C=N/NC(=O)c3cccnc3)o2)c1	-8	37	-1	-5	-11
SMILES	OX1R antag-1	OX1R antag-2	CHO parental Ca	GPR7 antag	GalR3 antag
NS(=O)(=O)c1ccc(NC(=O)CN2CCN(S(=O)(=O)c3ccc(F)cc3)CC2)cc1	-4	-3	-2	-6	-3
Cn1nc(C(C)(C)C)cc1N1C(=O)CCC1(C)C(=O)Nc1ccc2c(c1)OCCO2 (centres undefined)	x	x	x	x	-3
CCC(=O)N1CCN(c2nc3ccccc3s2)CC1	-19	4	-7	-2	2
CCCCCCCCN1C(=O)[C@@H](CC(=O)N2CCCC2)C[C@@]2(C(=O)OC)C1=C[C@H](C(C)(C)C)O[C@@H]2C	x	x	x	x	-7
O=C(CCl)Nc1c(C(=O)Nc2ccc3c(c2)OCCO3)oc2ccccc12	-6	68*	-16	1	-2
COC(=O)c1ccc(CSc2nnc(NC(C)C)s2)o1	-27	11	-3	-4	-7
CCC(=O)OCCNc1cc(Sc2nc3ccccc3s2)c2nonc2c1[N+](=O)[O-]	60*	52*	61*	2	-3
O=C(C#Cc1ccccc1)c1cccc([N+](=O)[O-])c1	13	17	36*	-2	-6
COc1ccc(-c2cc(-c3nc4ccccn4c3NCc3ccccc3)ccc2OC)cc1	96*	89*	100*	x	-5
C=CCn1c(=O)/c(=C/c2ccc(Cl)cc2)s/c1=C(\C#N)c1nnc2n1CCCCC2	x	x	x	x	-4
Cc1cc(C(C)C)n2c(nc3ccccc32)c1C#N	-16	11	-7	-9	x
Cc1ccc(NC(=O)C2(C)CCN2Cc2cccc3c2OCO3)cc1O (centres undefined)	x	x	x	x	2
C/C(COc1ccccc1)=N\NC(=O)c1nnn(-c2nonc2N)c1CSc1ccc(C)cc1	x	x	x	x	-2
CN(C)S(=O)(=O)N1CCC(Oc2ccc(C(=O)NC3CCCCC3)cc2)CC1	-4	18	-10	-14	10
Cn1c2ccsc2c2ncn(Cc3ccccc3F)c(=O)c21	25	42*	-8	x	-6
CCC1CCCCN1C(=O)COC(=O)c1cncc(Br)c1 (centres undefined)	x	x	x	x	-3
COc1ccc(S(=O)(=O)N2CCOCC2)cc1NC(=O)c1ccc(S(=O)(=O)N(C)c2ccccc2OC)cc1	x	x	x	x	-6
Cc1cc(C(=O)N/N=C/c2ccc(O)c([N+](=O)[O-])c2)n[nH]1	-9	60*	1	-3	-3
Cc1cccc(-n2cnc3c(c2=O)c2nc4ccccc4nc2n3Cc2ccco2)c1	-7	69*	-23	x	2
O=C(N/N=C/c1ccc2ncccc2c1)c1cccc([N+](=O)[O-])c1	0	72*	-10	-9	-8
CCc1c(-c2ccccc2)nc2sc3c(c2c1N)CCCC3	-8	49*	1	-12	-2
Nc1n[nH]c(-c2ccc([N+](=O)[O-])cc2[N+](=O)[O-])n1	-7	67*	1	-6	-6
CC1CCN(C2=C(NS(=O)(=O)c3ccc(Br)cc3)C(=O)c3ccccc3C2=O)CC1	-36	56*	-26	-12	0
c1ccc(-c2nc(NCc3cccnc3)c3ccccc3n2)cc1	9	49*	-11	11	x
COc1ccc(C(=S)N2CCNCC2)cc1	-8	23	0	-3	-1
CC(C)Oc1cccc(NC(=O)C2(C)CCN2C(C)C)c1 (centres undefined)	x	x	x	x	-7
CC1Sc2ccc(S(=O)(=O)N3CCC(C(=O)NCC(C)c4ccccc4)CC3)cc2NC1=O (centres undefined)	15	19	34*	6	-1
Nn1c(SCc2nc3ccccc3[nH]2)nnc1-c1cccnc1	-8	3	2	-1	2
CCN(CC)c1ccc2cc(-c3nc(-c4ccc(OC)cc4)cs3)c(=O)oc2c1	106*	26	97*	13	1
